From ChEMBL document CHEMBL4002547, “Aminopurine and aminoquinazoline scaffolds for development of potential dengue virus inhibitors” (Eur J Med Chem, 2017)

How the values were obtained:
[1] = Cytotoxicity against African green monkey Vero B cells assessed as decrease in cell viability by microscopic method; format: cell-based; conditions: chlorocebus sabaeus
In short: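 Uninfected Vero B cells were exposed for 7 days to serial compound dilutions. Wells were inspected microscopically for changes in host cell morphology, and CC50 was calculated from the microscopic scoring data.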

[2] = system: dengue virus type 2; test: Antiviral activity against Dengue virus serotype 2 infected in African green monkey Vero B cells assessed as inhibition of viral RNA replication after 4 days by RT-qPCR method; format: functional; conditions: 96 h, read-out: ED50 (the source's name)
[3] = Selectivity index, ratio of CC50 for African green monkey Vero B cells to EC50 for Dengue virus serotype 2 infected in African green monkey Vero B cells; format: toxicity; conditions: read-out: Ratio CC50/EC50
In short: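 In a CPE-reduction assay, DENV-2 in Vero B cells was run over 7 days with serial compound dilutions, with and without virus. EC50 (inhibition of virus-induced CPE) and CC50 come from microscopic scoring, with MTS/PMS also used for toxicity. The index is CC50/EC50.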

[4] = Cytotoxicity against African green monkey Vero B cells assessed as decrease in cell viability by MTS/PMS assay; format: cell-based; conditions: chlorocebus sabaeus
In short: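 Vero B cells (African green monkey kidney, ECACC) were incubated for 7 days with serial compound dilutions without virus. Toxicity was quantified by the MTS/PMS method, and CC50 is the compound concentration giving 50% cytotoxicity.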

[5] = system: dengue virus type 2; test: Antiviral activity against Dengue virus serotype 2 by human cell-based assay; format: functional
[6] = Inhibition of Dengue virus serotype 2 N-terminal His6-tagged NS5 RdRp activity expressed in baculovirus expression system using poly(C)/5'-biotinylated oligo (G)20 as template/primer assessed as inhibition of [3H]GTP incorporation after 20 mins by scintillation proximity assay; parameters: species or system dengue virus type 2

Row | EC50 [2] [µM] | EC50 [5] [µM] | IC50 [6] [µM] | SMILES | CC50 [1] [µM] | selectivity ratio [3] | CC50 [4] [µM]
1 | 7.2 | – | – | COc1ccc(Cn2cnc3c(Nc4ccc(C)cc4Br)nc(Cl)nc32)cc1 | 63 | 15 | > 109
2 | 10.9 | – | – | Cc1ccc(Nc2nc(Cl)nc3ccccc23)c(Br)c1 | 32 | 13 | > 144
3 | 2.6 | – | – | Cc1ccc(Nc2nc(Nc3ccc(C)cc3-c3cc(C)n[nH]3)c3ccccc3n2)cc1 | – | 2 | 5.8
4 | – | 0.119 | – | Clc1ccc(-c2ccc(-c3nc(NCc4cccnc4)c4ccccc4n3)s2)cc1 | – | – | –
5 | 28.9 | – | – | Cc1ccc(Nc2nc(Cl)nc3[nH]cnc23)c(-c2cc(C)n[nH]2)c1 | – | 5 | > 147
6 | – | – | 0.7 | O=C(O)c1ccccc1NS(=O)(=O)c1cccc(-c2cnn(Cc3ccccc3)c2)c1 | – | – | –
7 | 6.7 | – | – | Cc1ccc(Nc2nc(Nc3ccc(F)cc3)nc3ccccc23)c(-c2cc(C)n[nH]2)c1 | – | 1 | 8.7
8 | 9.2 | – | – | Cc1ccc(Nc2nc(Cl)nc3ccccc23)c(-c2cc(C)n[nH]2)c1 | – | 11 | 97
9 | 9.9 | – | – | COc1ccc(Cn2cnc3nc(Cl)nc(Cl)c32)cc1 | – | 1 | 12.3
10 | 33.5 | – | – | Cc1ccc(Nc2nc(Cl)nc3[nH]cnc23)c(Br)c1 | – | 4 | > 148
11 | 17.6 | – | – | COc1ccc(Cn2cnc3c(Cl)nc(Cl)nc32)cc1 | – | 2 | 32.4
12 | 1.9 | – | – | COc1ccc(Cn2cnc3c(Nc4ccc(C)cc4-c4cc(C)n[nH]4)nc(Cl)nc32)cc1 | 10 | 58 | > 109
